Data set [1] addresses T1, Prostaglandin G/H synthase 2 (Homo sapiens) (UniProt P35354).
T1 sequence (whole entry): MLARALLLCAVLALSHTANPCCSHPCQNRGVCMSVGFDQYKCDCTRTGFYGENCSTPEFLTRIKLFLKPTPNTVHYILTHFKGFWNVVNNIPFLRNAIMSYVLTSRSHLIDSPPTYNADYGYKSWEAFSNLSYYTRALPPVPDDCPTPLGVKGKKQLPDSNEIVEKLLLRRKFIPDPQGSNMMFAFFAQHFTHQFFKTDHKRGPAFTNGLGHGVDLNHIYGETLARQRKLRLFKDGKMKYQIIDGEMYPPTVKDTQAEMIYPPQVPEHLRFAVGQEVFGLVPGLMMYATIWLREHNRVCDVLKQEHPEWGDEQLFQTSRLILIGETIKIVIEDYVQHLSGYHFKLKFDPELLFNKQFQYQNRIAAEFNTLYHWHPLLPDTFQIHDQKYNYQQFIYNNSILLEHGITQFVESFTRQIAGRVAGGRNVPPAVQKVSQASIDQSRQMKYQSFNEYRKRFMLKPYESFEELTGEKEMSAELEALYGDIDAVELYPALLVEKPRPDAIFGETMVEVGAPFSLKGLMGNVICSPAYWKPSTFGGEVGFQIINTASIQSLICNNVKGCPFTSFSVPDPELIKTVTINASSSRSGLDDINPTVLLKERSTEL
Description: Inhibition of COX2-mediated PGE2 formation in IL1beta/TNFalpha-stimulated human HeLa cells using arachidonic acid as substrate assessed as residual activity at 10 uM measured after 30 mins by ELISA. Format: cell-based. In a few lines: (§1)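 HeLa cells (3 × 10^4/well) grown 24 h, then induced with 1 ng/ml IL1β and 5 ng/ml TNFα for 24 h; washed three times with PBS containing fatty-acid-free BSA 1 mg/ml. Medium with cytokines plus compound or DMSO for 30 min, stopped on ice; supernatant PGE2 by ELISA, percent of DMSO control. Three experiments, mean ± S.E.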
For orientation: ELISA stands for enzyme-linked immunosorbent assay.

The target of data set [2] is T2, Polyunsaturated fatty acid lipoxygenase ALOX12 (Homo sapiens) (UniProt P18054).
T2 sequence (whole entry): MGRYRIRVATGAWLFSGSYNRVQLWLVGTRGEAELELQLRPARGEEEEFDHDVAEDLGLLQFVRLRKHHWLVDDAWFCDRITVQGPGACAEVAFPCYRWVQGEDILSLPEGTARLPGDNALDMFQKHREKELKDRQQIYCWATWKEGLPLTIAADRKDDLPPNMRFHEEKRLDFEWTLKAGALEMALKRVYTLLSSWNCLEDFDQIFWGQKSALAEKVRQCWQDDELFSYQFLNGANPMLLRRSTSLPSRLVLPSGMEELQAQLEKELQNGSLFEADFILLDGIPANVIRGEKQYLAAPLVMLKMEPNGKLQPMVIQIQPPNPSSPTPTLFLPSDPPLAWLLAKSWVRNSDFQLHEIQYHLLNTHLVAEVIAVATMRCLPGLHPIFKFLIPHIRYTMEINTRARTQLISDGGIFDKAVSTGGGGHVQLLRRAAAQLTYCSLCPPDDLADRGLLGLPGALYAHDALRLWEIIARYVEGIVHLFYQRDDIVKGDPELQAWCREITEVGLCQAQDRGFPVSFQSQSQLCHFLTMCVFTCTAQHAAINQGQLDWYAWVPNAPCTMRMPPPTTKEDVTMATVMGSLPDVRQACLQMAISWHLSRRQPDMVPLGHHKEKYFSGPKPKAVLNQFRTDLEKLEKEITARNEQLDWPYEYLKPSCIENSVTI
Put plainly: Inhibition of 12-LO-mediated 12-HPETE formation in human platelets using arachidonic acid as substrate assessed as residual activity at 50 uM preincubated for 15 mins before substrate addition measured after 10 mins. An outline of the steps: (§2)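 Freshly isolated human platelets (10^8 in 1 ml PBS pH 7.4 with 1 mg/ml glucose and 1 mM CaCl2) preincubated with compound or DMSO 15 min at 37 °C, then 10 µM AA added; 10 min at 37 °C, stopped with ice-cold methanol. HPLC: 12-H(P)ETE for 12-LO, 12-HHT for COX-1; percent of DMSO control, n ≥ 3, mean ± S.E.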

In data set [3] the target is T3, Polyunsaturated fatty acid lipoxygenase ALOX15 (Homo sapiens) (UniProt P16050).
T3 sequence (whole entry): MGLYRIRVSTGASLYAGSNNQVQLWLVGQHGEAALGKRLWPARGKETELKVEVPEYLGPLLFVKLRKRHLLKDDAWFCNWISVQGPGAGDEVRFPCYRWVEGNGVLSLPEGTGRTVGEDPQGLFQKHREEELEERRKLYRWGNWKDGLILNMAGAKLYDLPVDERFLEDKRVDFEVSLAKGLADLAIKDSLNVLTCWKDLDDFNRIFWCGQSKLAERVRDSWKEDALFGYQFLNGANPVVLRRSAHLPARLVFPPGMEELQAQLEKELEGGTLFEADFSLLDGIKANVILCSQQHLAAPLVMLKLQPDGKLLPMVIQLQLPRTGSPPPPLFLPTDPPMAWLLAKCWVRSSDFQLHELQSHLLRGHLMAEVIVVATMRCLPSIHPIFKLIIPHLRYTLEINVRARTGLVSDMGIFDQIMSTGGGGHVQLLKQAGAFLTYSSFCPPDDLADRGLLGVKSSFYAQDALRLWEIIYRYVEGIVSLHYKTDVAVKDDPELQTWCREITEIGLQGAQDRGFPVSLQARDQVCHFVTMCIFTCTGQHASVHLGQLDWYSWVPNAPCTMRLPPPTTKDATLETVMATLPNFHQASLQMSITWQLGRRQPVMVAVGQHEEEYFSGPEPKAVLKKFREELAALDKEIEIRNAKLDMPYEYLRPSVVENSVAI
Put plainly: Inhibition of 15-LO1-mediated 15-HPETE formation in human eosinophil using arachidonic acid as substrate assessed as residual activity at 50 uM preincubated for 15 mins before substrate addition measured after 10 mins. In a few lines: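 Freshly isolated human PMNL (5 × 10^6/ml PBS-glucose, 1 mM CaCl2), with 15-LO1 from contaminating eosinophils, preincubated with compound 15 min at 37 °C; stimulated with 2.5 µM A23187 plus 20 µM AA for 10 min at 37 °C, methanol stop. 15-H(P)ETE peak quantified by HPLC as percent of DMSO control; n ≥ 3, mean ± S.E.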

Data set [4] has as its target Prostaglandin G/H synthase 1 (Homo sapiens) (UniProt P23219). Put plainly: Inhibition of COX1 in human platelets using arachidonic acid as substrate assessed as residual activity at 10 uM preincubated for 15 mins before substrate addition measured after 10 mins. An outline of the steps: as §2
Data set [5] can be described thus: Cytotoxicity against human U937 cells at 30 uM after 48 hrs by LDH assay. The data set is classed as cell-based. Particulars: u-937, 48 h. An outline of the steps:
(§3)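 U937 cells (DSMZ; RPMI, 10% FCS, 37 °C, 5% CO2) seeded at 1.5 × 10^4 cells/well, exposed to test agent or DMSO vehicle for 48 h. Supernatant collected after centrifugation; LDH release quantified by kit, expressed relative to detergent-lysed maximum (100%). Three experiments, mean ± S.E.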

The nature of data set [6]: Cytotoxicity against human U937 cells at 100 uM after 48 hrs by LDH assay. Format: cell-based. Particulars: u-937, 48 h. In a few lines:
as §3

Data set [7] concerns the target Prostaglandin G/H synthase 1 (Homo sapiens) (UniProt P23219). Put plainly: Inhibition of COX1 in human platelets using arachidonic acid as substrate assessed as residual activity at 50 uM preincubated for 15 mins before substrate addition measured after 10 mins. An outline of the steps:
as §2

Data set [8] deals with T1, Prostaglandin G/H synthase 2 (Homo sapiens). Put plainly: Inhibition of COX2-mediated PGE2 formation in IL1beta/TNFalpha-stimulated human HeLa cells using arachidonic acid as substrate assessed as residual activity at 50 uM measured after 30 mins by ELISA. The data set is classed as cell-based. In a few lines:
as §1

Where only a bound is given, the exact number is not on record here.

Chain of Prostaglandin G/H synthase 1 (Homo sapiens) (P23219 whole entry): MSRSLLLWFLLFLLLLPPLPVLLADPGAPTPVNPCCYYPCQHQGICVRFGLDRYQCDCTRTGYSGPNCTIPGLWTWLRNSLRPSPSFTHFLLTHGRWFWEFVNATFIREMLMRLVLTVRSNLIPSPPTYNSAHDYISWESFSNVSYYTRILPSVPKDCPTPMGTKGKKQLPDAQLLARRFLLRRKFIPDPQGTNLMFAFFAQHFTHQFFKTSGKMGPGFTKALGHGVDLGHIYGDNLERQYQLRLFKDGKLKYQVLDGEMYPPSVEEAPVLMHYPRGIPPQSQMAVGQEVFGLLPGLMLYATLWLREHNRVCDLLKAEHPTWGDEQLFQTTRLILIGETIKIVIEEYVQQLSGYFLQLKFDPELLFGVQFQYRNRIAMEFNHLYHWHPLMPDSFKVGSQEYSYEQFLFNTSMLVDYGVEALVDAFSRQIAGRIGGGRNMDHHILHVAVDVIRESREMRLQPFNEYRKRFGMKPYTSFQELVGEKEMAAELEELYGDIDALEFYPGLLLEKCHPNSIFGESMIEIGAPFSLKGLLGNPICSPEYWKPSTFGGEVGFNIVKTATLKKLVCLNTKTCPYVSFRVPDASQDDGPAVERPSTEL

Take `Oc1ccc(Nc2nc(-c3ccc(Cl)c(Cl)c3)cs2)cc1`: the Activity in data set [1] was 15.1%; in data set [2], 32.6%; in data set [3] it was above 70%; in data set [4], 69.4%.

For `Oc1ccccc1Nc1nc(-c2ccc(Cl)cc2)cs1`, the Activity is 9.1% in data set [1]; 0.9% in data set [5]; above 70% in data set [2]; above 70% in data set [3]; 67.4% in data set [4].

`CCCCCC(O)c1cccc(OCc2ccc3ccccc3n2)c1` (stereo unspecified) [REV-5901]: in data set [6], the Activity is 28.3%.

Regarding `Oc1ccc(Nc2nc(-c3ccc(Cl)cc3)cs2)cc1`, the Activity is 28.6% in data set [7]; 17.5% in data set [5]; 4.1% in data set [8]; above 70% in data set [2]; above 70% in data set [3].

In data set [6], `CC(c1cc2ccccc2s1)N(O)C(N)=O` (stereo unspecified) [ZILEUTON] came in with an Activity of 1.5%.

As to `Oc1ccc(-c2csc(Nc3ccc(Cl)cc3)n2)cc1`, the Activity in data set [7] was 3.5%; in data set [5], 1.4%; in data set [8], 2.1%; in data set [2] it was above 70%; in data set [3], 43.1%.

For the origin of these results see ChEMBL document CHEMBL3352533, “Multi-dimensional target profiling of N,4-diaryl-1,3-thiazole-2-amines as potent inhibitors of eicosanoid metabolism” (Eur J Med Chem, 2014).
